Calls of active or inactive are those of the source. No cut-off for these calls is given here.
Experiments:
SW480 [1] = test: Antiproliferative activity against human SW480 cells assessed as inhibition of cell growth at 75 uM incubated for 72 hrs by MTT assay relative to control; type: functional; settings: SW480, 72 h
ASPC1 [2] = test: Antiproliferative activity against human AsPC1 cells assessed as inhibition of cell growth incubated for 72 hrs by MTT assay; type: functional; settings: for CC50: ASPC1, 72 h
Method in brief: (§1)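 MTT viability assay after 72 h exposure to compound over 0–24 μM, 24 μM being the highest concentration. […] Data are means ± SD of duplicate experiments, five replicates each.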

A498 [3] = test: Antiproliferative activity against human A498 cells assessed as inhibition of cell growth incubated for 72 hrs by MTT assay; type: functional; settings: for CC50: A498, 72 h; method in brief: as §1
BXPC-3 [4] = test: Antiproliferative activity against human BxPC3 cells assessed as inhibition of cell growth at 75 uM incubated for 72 hrs by MTT assay relative to control; type: functional; settings: BXPC-3, 72 h
HT-29 [5] = test: Antiproliferative activity against human HT-29 cells assessed as inhibition of cell growth at 75 uM incubated for 72 hrs by MTT assay relative to control; type: functional; settings: HT-29, 72 h
[6] = target: T1, Peroxisome proliferator-activated receptor gamma (Homo sapiens) (UniProt P37231); test: Effect on GAL4-tagged human PPARgamma LBD expressed in human HepG2 cells incubated for 20 to 22 hrs by luciferase reporter gene assay; type: cell-based
T1 sequence (whole entry): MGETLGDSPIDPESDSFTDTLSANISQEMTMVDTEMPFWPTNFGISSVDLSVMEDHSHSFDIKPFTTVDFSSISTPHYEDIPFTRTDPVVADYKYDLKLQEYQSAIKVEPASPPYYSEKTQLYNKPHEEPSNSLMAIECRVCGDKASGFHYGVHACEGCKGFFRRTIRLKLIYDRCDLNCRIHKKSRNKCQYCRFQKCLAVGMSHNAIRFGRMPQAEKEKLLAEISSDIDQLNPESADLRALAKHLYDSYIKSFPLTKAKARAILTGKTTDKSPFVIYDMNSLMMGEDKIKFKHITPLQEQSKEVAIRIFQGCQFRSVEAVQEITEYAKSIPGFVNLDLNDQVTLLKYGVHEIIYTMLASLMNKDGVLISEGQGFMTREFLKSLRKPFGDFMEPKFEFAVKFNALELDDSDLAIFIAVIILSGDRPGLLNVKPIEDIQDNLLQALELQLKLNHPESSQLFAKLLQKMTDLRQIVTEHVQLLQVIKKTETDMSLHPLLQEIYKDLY

[7] = target: T2, Peroxisome proliferator-activated receptor alpha (Homo sapiens, UniProt Q07869); test: Antagonist activity at GAL4-tagged human PPARalpha LBD expressed in human HepG2 cells assessed as inhibition of Wy14,643-induced receptor transactivation incubated for 20 to 22 hrs by luciferase reporter gene assay; type: cell-based
T2 sequence (Q07869 whole entry): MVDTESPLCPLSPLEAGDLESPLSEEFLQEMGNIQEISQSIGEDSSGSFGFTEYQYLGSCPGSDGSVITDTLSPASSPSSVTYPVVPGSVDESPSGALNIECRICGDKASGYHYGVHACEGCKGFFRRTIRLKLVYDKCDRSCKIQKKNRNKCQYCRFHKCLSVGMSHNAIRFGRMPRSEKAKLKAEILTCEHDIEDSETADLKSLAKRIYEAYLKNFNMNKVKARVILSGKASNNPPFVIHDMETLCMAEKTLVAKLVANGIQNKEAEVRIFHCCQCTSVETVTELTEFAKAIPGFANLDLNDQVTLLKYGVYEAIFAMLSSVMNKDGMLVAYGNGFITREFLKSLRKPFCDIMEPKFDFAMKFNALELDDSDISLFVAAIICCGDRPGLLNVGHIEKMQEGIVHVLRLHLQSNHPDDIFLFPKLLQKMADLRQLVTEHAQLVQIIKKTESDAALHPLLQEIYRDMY

[8] = (§2) Antiproliferative activity against human PTJ86i cells assessed as inhibition of cell growth at 75 uM incubated for 72 hrs by MTT assay relative to control; type: functional
Capan-2 [9] = test: Antiproliferative activity against human Capan2 cells assessed as inhibition of cell growth at 75 uM incubated for 72 hrs by MTT assay relative to control; type: functional; settings: Capan-2, 72 h
Capan-2 [10] = test: Antiproliferative activity against human Capan2 cells assessed as inhibition of cell growth incubated for 72 hrs by MTT assay; type: functional; settings: for CC50: Capan-2, 72 h; method in brief: as §1
HFF-1 = test: Cytotoxicity against human HFF1 cells assessed as reduction in cell viability incubated for 72 hrs by MTT assay; type: cell-based; settings: hff-1, 72 h; method in brief: as §1
A498 [11] = test: Antiproliferative activity against human A498 cells assessed as inhibition of cell growth at 75 uM incubated for 72 hrs by MTT assay relative to control; type: functional; settings: A498, 72 h
HT-29 [12] = test: Antiproliferative activity against human HT-29 cells assessed as inhibition of cell growth incubated for 72 hrs by MTT assay; type: functional; settings: for CC50: HT-29, 72 h; method in brief: as §1
SW480 [13] = test: Antiproliferative activity against human SW480 cells assessed as inhibition of cell growth incubated for 72 hrs by MTT assay; type: functional; settings: for CC50: SW480, 72 h; method in brief: as §1
[14] = Selectivity index, ratio of CC50 for human HFF1 cells to CC50 for human PTJ64i cells; type: toxicity; settings: HFF1 cells and PTJ64i cells
ASPC1 [15] = test: Antiproliferative activity against human AsPC1 cells assessed as inhibition of cell growth at 75 uM incubated for 72 hrs by MTT assay relative to control; type: functional; settings: ASPC1, 72 h
Homo sapiens [16] = species: Homo sapiens; test: Antiproliferative activity against human PTJ64i cells assessed as inhibition of cell growth incubated for 72 hrs by MTT assay; type: functional; method in brief: as §1
Homo sapiens [17] = species: Homo sapiens; test: Antiproliferative activity against human PTJ86i cells assessed as inhibition of cell growth incubated for 72 hrs by MTT assay; type: functional; method in brief: as §1
[18] = Selectivity index, ratio of CC50 for human HFF1 cells to CC50 for human PTJ86i cells; type: toxicity; settings: HFF1 cells and PTJ86i cells
BXPC-3 [19] = test: Antiproliferative activity against human BxPC3 cells assessed as inhibition of cell growth incubated for 72 hrs by MTT assay; type: functional; settings: for CC50: BXPC-3, 72 h; method in brief: as §1
Homo sapiens [20] = species: Homo sapiens; test: Antiproliferative activity against human PTJ64i cells assessed as inhibition of cell growth at 75 uM incubated for 72 hrs by MTT assay relative to control; type: functional
Homo sapiens [21] = species: Homo sapiens; test: as §2; type: functional
HepG2 = test: Cytotoxicity against human HepG2 cells at >5 uM; type: cell-based
[22] = target: T1, Peroxisome proliferator-activated receptor gamma (Homo sapiens); test: Agonist activity at GAL4-tagged human PPARgamma LBD expressed in human HepG2 cells incubated for 20 to 22 hrs by luciferase reporter gene assay; type: cell-based

CC(C)(Oc1ccc(CCOc2ccc(NC(=O)c3ccccc3)cc2)cc1)C(=O)NS(=O)(=O)c1ccccc1
inhibition at 75 µM (SW480 [1]): 52 to 98%
inhibition (ASPC1 [2]): Dose-dependent effect
CC50 (ASPC1 [2]): 7 µM
inhibition (A498 [3]): Dose-dependent effect
CC50 (A498 [3]): 4.6 µM
inhibition at 75 µM (BXPC-3 [4]): 41 to 92%
inhibition at 75 µM (HT-29 [5]): 52 to 98%
Activity [6]: inactive
IC50 [7]: 0.24 µM
inhibition at 75 µM [8]: 84 to 98%
inhibition at 75 µM (Capan-2 [9]): 41 to 92%
inhibition (Capan-2 [10]): Dose-dependent effect
CC50 (Capan-2 [10]): 7 µM
CC50 (HFF-1): > 24 µM
inhibition at 75 µM (A498 [11]): 51 to 71%
inhibition (HT-29 [12]): Dose-dependent effect
CC50 (HT-29 [12]): 7 µM
inhibition (SW480 [13]): Dose-dependent effect
CC50 (SW480 [13]): 7 µM
selectivity ratio [14]: > 9.45
inhibition at 75 µM (ASPC1 [15]): 41 to 92%
inhibition (Homo sapiens [16]): Dose-dependent effect
inhibition (Homo sapiens [17]): Dose-dependent effect
selectivity ratio [18]: > 11.3
inhibition (BXPC-3 [19]): Dose-dependent effect
CC50 (BXPC-3 [19]): 7 µM

CC(C)(Oc1ccc(CCOc2ccc(/N=N/c3ccccc3)cc2)cc1)C(=O)NS(=O)(=O)c1ccc(NC(=O)Cc2ccccc2)cc1
Activity [6]: inactive
IC50 [7]: 3.2 µM

Cc1cccc(Nc2cc(Cl)nc(SCC(=O)O)n2)c1C
inhibition (Homo sapiens [20]): inactive
inhibition (Homo sapiens [21]): inactive

CC(C)(Oc1ccc(CCOc2ccc(NC(=O)c3ccccc3)cc2)cc1)C(=O)NCc1ccccc1
Activity [6]: inactive
IC50 [7]: 12.1 µM

CCC(=O)NC[C@H](Cc1ccc(OCCc2nc(-c3ccccc3)oc2C)cc1)N/C(C)=C\C(=O)c1ccc(C(F)(F)F)cc1
inhibition at 75 µM [8]: 85 to 92%

CC(C)(Oc1ccc(CCOc2ccc(NC(=O)Nc3ccccc3)cc2)cc1)C(N)=O
Activity [6]: inactive
IC50 [7]: 3.32 µM

CC(C)(Oc1ccc(CCOc2ccc(/N=N/c3ccccc3)cc2)cc1)C(=O)NS(=O)(=O)c1ccc(Cl)cc1
inhibition at 75 µM (SW480 [1]): 52 to 98%
inhibition (ASPC1 [2]): Dose-dependent effect
CC50 (ASPC1 [2]): > 24 µM
inhibition (A498 [3]): Dose-dependent effect
CC50 (A498 [3]): > 24 µM
inhibition at 75 µM (BXPC-3 [4]): 41 to 92%
inhibition at 75 µM (HT-29 [5]): 52 to 98%
Activity [6]: inactive
IC50 [7]: 0.21 µM
inhibition at 75 µM [8]: 84 to 98%
inhibition at 75 µM (Capan-2 [9]): 41 to 92%
inhibition (Capan-2 [10]): Dose-dependent effect
CC50 (Capan-2 [10]): > 24 µM
CC50 (HFF-1): > 24 µM
inhibition at 75 µM (A498 [11]): 51 to 71%
inhibition (HT-29 [12]): Dose-dependent effect
CC50 (HT-29 [12]): > 24 µM
inhibition (SW480 [13]): Dose-dependent effect
CC50 (SW480 [13]): > 24 µM
selectivity ratio [14]: > 6.35
inhibition at 75 µM (ASPC1 [15]): 41 to 92%
inhibition (Homo sapiens [16]): Dose-dependent effect
inhibition (Homo sapiens [17]): Dose-dependent effect
selectivity ratio [18]: > 6.63
inhibition (BXPC-3 [19]): Dose-dependent effect
CC50 (BXPC-3 [19]): > 24 µM

CC(C)(Oc1ccc(CCOc2ccc(NC(=O)Nc3ccccc3)cc2)cc1)C(=O)NCc1ccccc1
Activity [6]: inactive
IC50 [7]: 10.3 µM

CC(C)(Oc1ccc(CCOc2ccc(NC(=O)Nc3ccccc3)cc2)cc1)C(=O)NS(=O)(=O)c1ccccc1
Activity [6]: inactive
IC50 [7]: 1.52 µM

CC(C)(Oc1ccc(CCOc2ccc(/N=N/c3ccccc3)cc2)cc1)C(=O)Nc1ccccc1
Activity [6]: inactive

CC(C)(Oc1ccc(CCOc2ccc(/N=N/c3ccccc3)cc2)cc1)C(=O)NS(C)(=O)=O
Activity (HepG2): Toxic
Activity [22]: inactive

CC(C)(CCCOc1ccc(/C=C/c2ccccc2)cc1)C(=O)NS(=O)(=O)c1ccccc1
Activity (HepG2): Toxic
Activity [22]: inactive

CC(C)(Oc1ccc(CCOc2ccc(NC(=O)c3ccccc3)cc2)cc1)C(N)=O
Activity [6]: inactive
IC50 [7]: 7 µM

CC(C)(Oc1ccc(CCOc2ccc(/N=N/c3ccccc3)cc2)cc1)C(=O)NS(=O)(=O)c1ccc([N+](=O)[O-])cc1
inhibition at 75 µM (SW480 [1]): 52 to 98%
inhibition (ASPC1 [2]): Dose-dependent effect
CC50 (ASPC1 [2]): > 24 µM
inhibition (A498 [3]): Dose-dependent effect
CC50 (A498 [3]): > 24 µM
inhibition at 75 µM (BXPC-3 [4]): 41 to 92%
inhibition at 75 µM (HT-29 [5]): 52 to 98%
Activity [6]: inactive
IC50 [7]: 1.1 µM
inhibition at 75 µM [8]: 84 to 98%
inhibition at 75 µM (Capan-2 [9]): 41 to 92%
inhibition (Capan-2 [10]): Dose-dependent effect
CC50 (Capan-2 [10]): > 24 µM
CC50 (HFF-1): > 24 µM
inhibition at 75 µM (A498 [11]): 51 to 71%
inhibition (HT-29 [12]): Dose-dependent effect
CC50 (HT-29 [12]): > 24 µM
inhibition (SW480 [13]): Dose-dependent effect
CC50 (SW480 [13]): > 24 µM
selectivity ratio [14]: > 8.3
inhibition at 75 µM (ASPC1 [15]): 41 to 92%
inhibition (Homo sapiens [16]): Dose-dependent effect
inhibition (Homo sapiens [17]): Dose-dependent effect
selectivity ratio [18]: > 8.63
inhibition (BXPC-3 [19]): Dose-dependent effect
CC50 (BXPC-3 [19]): 17 µM

CC(C)(Oc1ccc(CCOc2ccc(NC(=O)c3ccccc3)cc2)cc1)C(=O)Nc1ccccc1
Activity [6]: inactive
IC50 [7]: 12.3 µM

CC(C)(Oc1ccc(CCOc2ccc(NC(=O)Nc3ccccc3)cc2)cc1)C(=O)Nc1ccccc1
Activity [6]: inactive
IC50 [7]: 6.1 µM

CCCCNC(=O)C(C)(C)Oc1ccc(CCOc2ccc(NC(=O)c3ccccc3)cc2)cc1
Activity [6]: inactive

CC(C)(CCCOc1ccc(/C=C/c2ccccc2)cc1)C(=O)NS(C)(=O)=O
Activity (HepG2): Toxic
Activity [22]: inactive

— ChEMBL document CHEMBL4613275, “Sulfonimide and Amide Derivatives as Novel PPARα Antagonists: Synthesis, Antiproliferative Activity, and Docking Studies” (ACS Med Chem Lett, 2020)
